Converted amounts (≈) assume the structure as drawn.
Key:
Staphylococcus aureus [1] = test: Antibacterial activity against Staphylococcus aureus ATCC 25923 after 18 hrs by macro broth dilution assay; format: functional; conditions: for MIC: Staphylococcus aureus, ATCC 25923, 18 h
Summary of the method: (§1)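 Compounds dissolved in 50% DMSO–water at 400 (stock); fourfold dilution with medium and inoculum gives 100 top concentration in first tube (12.5% DMSO, not scored). Inoculum: 4–5 colonies from overnight Tryptic Soy Agar in saline to 0.5 McFarland, diluted 1:100 in MHB (10⁶ CFU/ml); 1 mL added to 1 mL compound dilution in MHB. 35 °C, 18 h; MIC read. Agar diffusion pre-screen first.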

Staphylococcus aureus [2] = test: Antibacterial activity against methicillin-resistant Staphylococcus aureus ATCC 43300 after 18 hrs by macro broth dilution assay; format: functional; conditions: for MIC: Staphylococcus aureus, ATCC 43300, 18 h; summary of the method: as §1

Structure (SMILES)	log(1/C) (Staphylococcus aureus [1])	MIC (Staphylococcus aureus [1]) [µg/mL]	MIC (Staphylococcus aureus [2]) [µg/mL]	log(1/C) (Staphylococcus aureus [2])
Clc1ccc(Nc2nc3cc(Cl)ccc3[nH]2)c(Cl)c1	5.9	0.39 (≈ 1.25 µM)	0.39 (≈ 1.25 µM)	
CC1(C)S[C@@H]2[C@H](NC(=O)[C@H](N)c3ccccc3)C(=O)N2[C@H]1C(=O)O [AMPICILLIN]		0.78 (≈ 2.23 µM)	25 (≈ 71.5 µM)	
Cc1cc2[nH]c(Nc3ccc(Cl)c(Cl)c3)nc2cc1Cl	5.92	0.39 (≈ 1.19 µM)	0.39 (≈ 1.19 µM)	
Clc1ccc(Nc2nc3cc(Br)ccc3[nH]2)cc1Cl	6.55	0.095 (≈ 0.266 µM)	0.19 (≈ 0.532 µM)	6.28
Fc1cc(F)cc(Nc2nc3cc(Cl)ccc3[nH]2)c1	5.25	1.56 (≈ 5.58 µM)	1.56 (≈ 5.58 µM)	
Clc1ccc2[nH]c(Nc3ccc(Cl)c(Cl)c3)nc2c1	5.9	0.39 (≈ 1.25 µM)	0.39 (≈ 1.25 µM)	
CC1(C)S[C@@H]2[C@H](NC(=O)[C@H](N)c3ccccc3)C(=O)N2[C@H]1C(=O)OCOC(=O)[C@@H]1N2C(=O)C[C@H]2S(=O)(=O)C1(C)C [SULTAMICILLIN]		0.78 (≈ 1.31 µM)	25 (≈ 42 µM)	
FC(F)(F)c1ccc(Nc2nc3cc(Cl)ccc3[nH]2)cc1	5.9	0.39 (≈ 1.25 µM)	0.39 (≈ 1.25 µM)	
Fc1ccc(Nc2nc3cc(Cl)ccc3[nH]2)c(F)c1	4.35	12.5 (≈ 44.7 µM)	6.25 (≈ 22.3 µM)	4.65
O=[N+]([O-])c1ccc2[nH]c(Nc3ccc(Cl)cc3)nc2c1	5.27	1.56 (≈ 5.4 µM)	1.56 (≈ 5.4 µM)	
Fc1cccc(Nc2nc3cc(Cl)ccc3[nH]2)c1	4.62	6.25 (≈ 23.9 µM)	6.25 (≈ 23.9 µM)	
Clc1ccc(Nc2nc3cc(Cl)c(Cl)cc3[nH]2)cc1Cl	5.95	0.39 (≈ 1.12 µM)	0.39 (≈ 1.12 µM)	
Fc1ccc(Nc2nc3cc(Cl)ccc3[nH]2)cc1Cl	5.28	1.56 (≈ 5.27 µM)	1.56 (≈ 5.27 µM)	
FC(F)(F)c1cc(Nc2nc3cc(Cl)ccc3[nH]2)ccc1Cl	5.95	0.39 (≈ 1.13 µM)	0.39 (≈ 1.13 µM)	
Clc1ccc(Nc2nc3cc(Cl)c(Cl)cc3[nH]2)cc1	5.9	0.39 (≈ 1.25 µM)	0.39 (≈ 1.25 µM)	
Clc1ccc(Oc2ccccc2Nc2nc3cc(Cl)ccc3[nH]2)cc1	5.38	1.56 (≈ 4.21 µM)	1.56 (≈ 4.21 µM)	
Clc1ccc(Nc2nc3cc(Cl)ccc3[nH]2)cc1	4.95	3.12 (≈ 11.2 µM)	1.56 (≈ 5.61 µM)	5.25

Structure (SMILES)	log(1/C) (Staphylococcus aureus [1])	MIC (Staphylococcus aureus [1]) [µg/mL]	MIC (Staphylococcus aureus [2]) [µg/mL]	log(1/C) (Staphylococcus aureus [2])
Clc1cc(Cl)cc(Nc2nc3cc(Cl)ccc3[nH]2)c1	5.9	0.39 (≈ 1.25 µM)	0.39 (≈ 1.25 µM)	
[N-]=[N+]=Nc1ccc(Nc2nc3cc(Cl)ccc3[nH]2)cc1	4.96	3.12 (≈ 11 µM)	6.25 (≈ 22 µM)	4.66
FC(F)(F)Oc1ccc(Nc2nc3cc(Cl)ccc3[nH]2)cc1	5.62	0.78 (≈ 2.38 µM)	0.78 (≈ 2.38 µM)	
Fc1ccc(Nc2nc3cc(Cl)ccc3[nH]2)cc1	4.92	3.12 (≈ 11.9 µM)	12.5 (≈ 47.8 µM)	4.32
Clc1ccc(Nc2nc3ccccc3[nH]2)cc1Cl	4.95	3.12 (≈ 11.2 µM)	6.25 (≈ 22.5 µM)	4.65
Nc1ccc2[nH]c(Nc3ccc(Cl)c(Cl)c3)nc2c1	4.07	25 (≈ 85.3 µM)	50 (≈ 171 µM)	3.77
O=[N+]([O-])c1ccc2[nH]c(Nc3ccc(Cl)c(Cl)c3)nc2c1	5.62	0.78 (≈ 2.41 µM)	1.56 (≈ 4.83 µM)	5.32
FC(F)(F)c1ccc(Cl)c(Nc2nc3cc(Cl)ccc3[nH]2)c1	5.65	0.78 (≈ 2.25 µM)	0.78 (≈ 2.25 µM)	
N#Cc1ccc2[nH]c(Nc3ccc(Cl)c(Cl)c3)nc2c1	5.28	1.56 (≈ 5.15 µM)	1.56 (≈ 5.15 µM)	
COc1ccc(Nc2nc3cc(Cl)ccc3[nH]2)cc1	3.74	50 (≈ 183 µM)	50 (≈ 183 µM)	
COC(=O)c1ccc2[nH]c(Nc3ccc(Cl)c(Cl)c3)nc2c1	5.34	1.56 (≈ 4.64 µM)	0.78 (≈ 2.32 µM)	5.64
Fc1ccc2[nH]c(Nc3ccc(Cl)c(Cl)c3)nc2c1	5.28	1.56 (≈ 5.27 µM)	1.56 (≈ 5.27 µM)	
Clc1ccc(Nc2nc3cc(I)ccc3[nH]2)cc1Cl	5.71	0.78 (≈ 1.93 µM)	0.78 (≈ 1.93 µM)	
FC(F)(F)c1cccc(Nc2nc3cc(Cl)ccc3[nH]2)c1	5.9	0.39 (≈ 1.25 µM)	1.56 (≈ 5 µM)	5.3
Clc1ccc2[nH]c(Nc3ccc(Br)cc3)nc2c1	5.31	1.56 (≈ 4.84 µM)	0.78 (≈ 2.42 µM)	5.62
FC(F)(F)c1ccc2[nH]c(Nc3ccc(Cl)c(Cl)c3)nc2c1	6.26	0.19 (≈ 0.549 µM)	0.19 (≈ 0.549 µM)	

From ChEMBL document CHEMBL1156701, “Synthesis, potent anti-staphylococcal activity and QSARs of some novel 2-anilinobenzazoles” (2008)
